According to ChEMBL document CHEMBL5252545, “Elucidation of antimicrobial activity and mechanism of action by N-substituted carbazole derivatives” (Bioorg Med Chem Lett, 2017):
The source made the active and inactive calls. No cut-off for these calls is given here.

Tests used:
[1] = Dissociation constant, pKa of the compound; type: physicochemical
[2] = tested on: Nakaseomyces glabratus; experiment: Fungicidal against wild type Candida glabrata ATCC 90030 assessed as cell death at 5 to 10 uM measured upto 24 hrs by time-kill assay; type: functional, organism-based; details: dose 5-10 µM
Outline: (§1)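 Time-kill assay: C. albicans or C. glabrata cells at 1×10^5 CFU/ml incubated with compound at 5 or 10 μM. DMSO final concentration 1%. Viability followed over time.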

[3] = target: T1, Plasma membrane ATPase 1 (Saccharomyces cerevisiae (strain ATCC 204508 / S288c) (Baker's yeast)) (UniProt P05030); experiment: Inhibition of Saccharomyces cerevisiae H+ ATPase pma1 isoform assessed as reduction in ATP hydrolysis rate at 10 uM measured upto 150 sec by measuring […] ATPase activity by spectrophotometry method
T1 sequence (whole entry): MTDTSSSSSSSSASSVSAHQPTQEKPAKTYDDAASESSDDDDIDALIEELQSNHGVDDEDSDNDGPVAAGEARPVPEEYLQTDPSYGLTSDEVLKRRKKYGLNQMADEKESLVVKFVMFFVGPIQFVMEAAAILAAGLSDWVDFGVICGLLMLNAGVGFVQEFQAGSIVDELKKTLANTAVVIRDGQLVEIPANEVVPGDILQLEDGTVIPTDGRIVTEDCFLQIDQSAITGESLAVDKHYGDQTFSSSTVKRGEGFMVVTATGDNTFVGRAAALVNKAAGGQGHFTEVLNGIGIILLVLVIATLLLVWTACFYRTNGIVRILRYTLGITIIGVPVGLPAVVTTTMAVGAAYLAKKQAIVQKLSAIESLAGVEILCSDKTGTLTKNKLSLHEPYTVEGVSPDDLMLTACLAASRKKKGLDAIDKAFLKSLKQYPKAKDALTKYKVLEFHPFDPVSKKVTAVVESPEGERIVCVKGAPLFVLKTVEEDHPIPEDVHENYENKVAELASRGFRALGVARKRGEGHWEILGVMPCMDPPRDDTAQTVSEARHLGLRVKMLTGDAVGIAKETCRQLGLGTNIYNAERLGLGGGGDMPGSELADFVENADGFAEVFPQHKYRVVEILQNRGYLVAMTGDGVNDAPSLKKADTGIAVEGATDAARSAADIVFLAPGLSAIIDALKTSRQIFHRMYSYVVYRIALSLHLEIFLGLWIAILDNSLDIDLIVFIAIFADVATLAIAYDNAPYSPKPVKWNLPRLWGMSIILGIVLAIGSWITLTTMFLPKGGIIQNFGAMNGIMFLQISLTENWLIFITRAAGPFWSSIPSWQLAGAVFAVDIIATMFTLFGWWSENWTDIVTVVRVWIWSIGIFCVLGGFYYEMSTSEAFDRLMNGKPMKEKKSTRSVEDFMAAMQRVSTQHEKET
Outline: (§2)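 S. cerevisiae plasma membranes containing H⁺-ATPase added to start the reaction in pH 7 buffer with 5 mM ATP. Compound added at the indicated times, final DMSO 1.1%. Initial ATP hydrolysis rate read spectrophotometrically by NADH-coupled assay with phosphoenolpyruvate regenerating ATP.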

[4] = tested on: Candida albicans; experiment: Fungicidal activity against Candida albicans SC5314 assessed as cell death at 5 to 10 uM measured upto 24 hrs by time-kill assay; type: functional, organism-based; details: dose 5-10 µM; outline: as §1
[5] = target: T1, Plasma membrane ATPase 1 (Saccharomyces cerevisiae (strain ATCC 204508 / S288c) (Baker's yeast)); experiment: Inhibition of Saccharomyces cerevisiae H+ ATPase pma1 isoform assessed as reduction in ATP hydrolysis rate at 50 uM measured upto 150 sec by measuring […] ATPase activity by spectrophotometry method; outline: as §2
[6] = target: T1, Plasma membrane ATPase 1 (Saccharomyces cerevisiae (strain ATCC 204508 / S288c) (Baker's yeast)); experiment: Inhibition of Saccharomyces cerevisiae H+ ATPase pma1 isoform assessed as reduction in ATP hydrolysis rate at 100 uM measured upto 150 sec by measuring […] ATPase activity by spectrophotometry method; outline: as §2

Row | Compound | pKa [1] | further results
1 | CN1CCN(CC(O)Cn2c3ccc(Cl)cc3c3cc(Cl)ccc32)CC1 (stereo not given) | 7.6 | –
2 | CCC(C)NCC(O)Cn1c2ccc(Cl)cc2c2cc(Cl)ccc21 (stereo not given) | 9.2 | Activity [2]: Active; inhibition [3]: Active; Activity [4]: Active

More lines, main results first:

Row | pKa [1] | Compound | further results
3 | 2.7 | OC(Cn1cncn1)Cn1c2ccc(Cl)cc2c2cc(Cl)ccc21 (stereo not given) | –
4 | 6.6 | OC(CN1CCOCC1)Cn1c2ccc(Cl)cc2c2cc(Cl)ccc21 (stereo not given) | inhibition [5]: Active
5 | 7.1 | OC(Cn1ccnc1)Cn1c2ccc(Cl)cc2c2cc(Cl)ccc21 (stereo not given) | inhibition [6]: Active
